Activity calls are given as the source filed them. The calls are words filed in the database; no cut-off is given here.
What was measured:
[1] = target: T1, Prostaglandin D2 receptor 2 (Homo sapiens, UniProt Q9Y5Y4); test: Antagonist activity at human recombinant CRTh2 expressed in CHO-K1 cells by cAMP TR FRET assay; type: functional, cell-based
T1 sequence (Q9Y5Y4 whole entry): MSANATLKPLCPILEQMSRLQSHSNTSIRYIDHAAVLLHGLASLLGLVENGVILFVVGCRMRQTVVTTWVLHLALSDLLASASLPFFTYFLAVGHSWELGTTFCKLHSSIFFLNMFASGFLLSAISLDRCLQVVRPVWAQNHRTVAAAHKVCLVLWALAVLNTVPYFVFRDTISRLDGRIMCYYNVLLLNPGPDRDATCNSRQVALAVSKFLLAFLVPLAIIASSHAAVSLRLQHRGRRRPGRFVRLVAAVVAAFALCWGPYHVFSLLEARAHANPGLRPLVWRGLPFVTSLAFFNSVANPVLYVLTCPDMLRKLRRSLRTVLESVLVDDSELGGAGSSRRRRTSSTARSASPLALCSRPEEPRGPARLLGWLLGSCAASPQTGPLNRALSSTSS

[2] = system: Mus musculus; test: Antiallergic inflammatory activity in oxazolone induced contact hypersensitivity mouse model assessed as reduction ear swelling at 3 mg/kg, po prior to oxazolone and 7 hrs post challenge measured after 24 hrs; type: functional
How it was run: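 Mice sensitized on the shaved abdomen with 2% oxazolone in ethanol one week before challenge. Dosed orally 1 h before the left ear was challenged with 10 μL of 2% oxazolone (ethanol on the right ear as control), then redosed 7 h after challenge. Ear thickness measured by micrometer; swelling taken as 24 h post-challenge minus pre-challenge thickness. Unpaired t test.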

[3] = organism: Rattus norvegicus; test: Clearance in rat; details: in vivo
[4] = system: Rattus norvegicus; test: Oral bioavailability in rat; details: in vivo
[5] = Metabolic clearance in rat hepatocytes measured per 10^6 cells; type: ADME, cell-based, Hepatocyte; details: read-out: CLH
[6] = Metabolic clearance in monkey hepatocytes measured per 10^6 cells; type: ADME, cell-based, Macaca mulatta, Hepatocyte; details: rhesus monkey, read-out: CLH
[7] = Metabolic clearance in dog hepatocytes measured per 10^6 cells; type: ADME, cell-based, Canis lupus familiaris, Hepatocyte; details: read-out: CLH
[8] = system: Hepatocyte; test: In vitro intrinsic biliary clearance in sandwich cultured human hepatocytes measured; type: ADME, cell-based, Bile
How it was run: (§1)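 Sandwich-cultured hepatocytes incubated with substrate at 1–50 μM (rat) or 1–10 μM (human), with and without Ca2+. Biliary excretion taken as the difference in cellular accumulation between the two conditions. Intrinsic biliary clearance calculated as amount excreted into bile divided by substrate concentration over time.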

[9] = system: Rattus norvegicus; test: In vivo intrinsic biliary clearance in rat; type: ADME, organism-based, Bile
[10] = system: Hepatocyte; test: In vitro intrinsic biliary clearance in sandwich cultured rat hepatocytes measured; type: ADME, cell-based, Bile; how it was run: as §1
[11] = Drug excretion in dog feces assessed as drug recovery at 5 mg/kg, iv measured after 24 hrs by LC-MS analysis; type: ADME, organism-based, Canis lupus familiaris; design: dose 5 mg/kg, route intravenous; details: faeces, read-out: Drug recovery
How it was run: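 Dogs given a single intravenous dose of 5 mg/kg; unchanged parent drug measured in the feces.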

[12] = Drug excretion in rat bile assessed as drug recovery at 5 mg/kg, iv measured after 24 hrs by LC-MS analysis; type: ADME, organism-based; design: dose 5 mg/kg, route intravenous; details: read-out: Drug recovery
How it was run: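 Bile duct-cannulated rats given a single iv dose of 5 mg/kg; parent drug recovered in bile and urine over 24 h.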

[13] = Oral bioavailability in monkey at 10 mg/kg; type: ADME, organism-based, Macaca mulatta; details: rhesus monkey, in vivo
[14] = Plasma clearance in rat at 5 mg/kg, iv measured after 24 hrs by LC-MS analysis; type: ADME, organism-based; design: dose 5 mg/kg, route intravenous
How it was run: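 Bile duct-cannulated rats received a single iv dose of 5 mg/kg. Average plasma clearance was determined, and parent drug was quantified in bile and urine collected over 24 h.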

[15] = Oral bioavailability in dog at 10 mg/kg; type: ADME, organism-based, Canis lupus familiaris; details: in vivo
[16] = Cmax in dog at 10 mg/kg, po; type: ADME, organism-based, Canis lupus familiaris; design: dose 10 mg/kg, route oral; details: in vivo
How it was run: (§2)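 Single intravenous dose of 2 mg/kg and single oral dose of 10 mg/kg, given separately, in rat, dog and monkey. Clearance and half-life taken from the iv arm; Cmax from the oral arm.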

[17] = Cmax in monkey at 10 mg/kg, po; type: ADME, organism-based, Macaca mulatta; design: dose 10 mg/kg, route oral; details: rhesus monkey, in vivo; how it was run: as §2
[18] = Volume of distribution at steady state in monkey at 2 mg/kg, iv; type: ADME, organism-based, Macaca mulatta; design: dose 2 mg/kg, route intravenous; details: rhesus monkey, in vivo, read-out: Vdss
[19] = Volume of distribution at steady state in dog at 2 mg/kg, iv; type: ADME, organism-based, Canis lupus familiaris; design: dose 2 mg/kg, route intravenous; details: in vivo, read-out: Vdss
[20] = Half life in dog at 2 mg/kg, iv; type: ADME, organism-based, Canis lupus familiaris; design: dose 2 mg/kg, route intravenous; details: in vivo; how it was run: as §2
[21] = Half life in monkey at 2 mg/kg, iv; type: ADME, organism-based, Macaca mulatta; design: dose 2 mg/kg, route intravenous; details: rhesus monkey, in vivo; how it was run: as §2
[22] = Clearance in monkey at 2 mg/kg, iv; type: ADME, organism-based, Macaca mulatta; design: dose 2 mg/kg, route intravenous; details: rhesus monkey, in vivo; how it was run: as §2
[23] = Clearance in dog at 2 mg/kg, iv; type: ADME, organism-based, Canis lupus familiaris; design: dose 2 mg/kg, route intravenous; details: in vivo; how it was run: as §2
[24] = system: Mus musculus; test: Antiallergic activity in house dust mite-induced allergic airway disease BALB/c mouse model assessed as reduction in airway inflammation at 1 mg/kg, ip qd after 17 days; type: functional, organism-based; design: dose 1 mg/kg
[25] = Clearance in rat at 2 mg/kg, iv and 10 mg/kg, po; type: ADME, organism-based; details: in vivo
[26] = Oral bioavailability in rat at 10 mg/kg; type: ADME, organism-based; details: in vivo

Molecule `Cc1c(Cc2ccc(=O)n(Cc3cc(F)ccc3F)n2)c2cc(F)ccc2n1CC(=O)O` has an IC50 [1] of 0.002 µM.
In the case of `Cc1c(-c2ccc(=O)n(Cc3c(F)cccc3F)c2)c2ccccc2n1CC(=O)O`, the IC50 [1] is reported as 0.021 µM.
`Cc1c(Cc2ccc(=O)n(CCCC(F)(F)F)c2)c2cc(F)ccc2n1CC(=O)O` showed an IC50 [1] of 0.15 µM.
In the case of `Cc1c(-c2cn(CC(C)(C)C)c(=O)c3ccccc23)c2cc(F)ccc2n1CC(=O)O`, the inhibition in vivo at 3 mg/kg [2] is reported as 47.4%.
With `Cc1c(-c2cn(CC(F)(F)F)c(=O)c3ccccc23)c2cc(F)ccc2n1CC(=O)O` the inhibition in vivo at 3 mg/kg [2] was 32.8%, the clearance [3] was 1.2 L/h/kg and the bioavailability [4] was 35%.
`Cc1c(-c2ccc(=O)n(Cc3c(F)cccc3F)c2)c2cc(F)ccc2n1CC(=O)O` gave an IC50 [1] of 0.006 µM.
With `Cc1c(-c2ccc(OCCCC(F)(F)F)nc2)c2cc(F)ccc2n1CC(=O)O` the IC50 [1] was 0.689 µM.
In the case of `COc1ccc2c(c1)c(-c1ccc(=O)n(CC(F)(F)F)c1)c(C)n2CC(=O)O`, the IC50 [1] is reported as 2 µM.
With `Cc1c(-c2ccc(=O)n(C(C)C)c2)c2cc(F)ccc2n1CC(=O)O` the IC50 [1] was 0.07 µM.
`Cc1c(Cc2ccc(=O)n(Cc3cccc(F)c3)n2)c2cc(F)ccc2n1CC(=O)O` showed an IC50 [1] of 0.008 µM.
`Cc1c(-c2ccc(=O)n(CC(F)(F)F)c2)c2cc(F)ccc2n1CC(=O)O` showed an IC50 [1] of 0.084 µM.
In the case of `Cc1c(Cc2ccc(=O)n(Cc3ccc(F)cc3F)n2)c2cc(F)ccc2n1CC(=O)O`, the hepatocyte CLint [5] is reported as < 5 µL/min/1e6 cells, the hepatocyte CLint [6] is reported as < 5 µL/min/1e6 cells and the hepatocyte CLint [7] is reported as < 5 µL/min/1e6 cells. For the same molecule, the CLH [8] was < 1 µL/min/µg, the CL [9] was 0.228 L/h/kg and the CLH [10] was < 2.6 µL/min/µg. The dose excreted at 24 h [11] was > 90%, the dose excreted at 24 h [12] was 27% and the bioavailability [13] was 12%. The clearance [14] was 0.84 L/h/kg, the bioavailability [15] was 8% and the Cmax [16] was 0.716 µg/mL. It also gave a Cmax [17] of 0.246 µg/mL, a Vd [18] of 0.4 L/kg and a Vd [19] of 0.4 L/kg. The half-life [20] was 2.3 h, the half-life [21] was 2.3 h and the clearance [22] was 1.26 L/h/kg. For the same molecule, the clearance [23] was 1.2 L/h/kg.
With `Cc1c(-c2ccc(=O)n(Cc3ccc(F)cc3F)c2)c2cc(F)ccc2n1CC(=O)O` the IC50 [1] was 0.017 µM.
Work on `Cc1c(-c2ccc(=O)n(Cc3cccc(F)c3F)c2)c2cc(F)ccc2n1CC(=O)O` yielded an IC50 [1] of 0.0008 µM.
Molecule `Cc1c(Cc2ccc(=O)n(CCCC(F)(F)F)n2)c2cc(F)ccc2n1CC(=O)O` has an IC50 [1] of 0.011 µM.
With `C[C@@H]1C[C@H]2[C@@H]3CCC4=CC(=O)C=C[C@]4(C)[C@@]3(F)[C@@H](O)C[C@]2(C)[C@@]1(O)C(=O)CO` the inhibition [24] was “Active”.
`Cc1c(Cc2ccc(=O)n(CC(F)(F)F)n2)c2cc(F)ccc2n1CC(=O)O` gave an IC50 [1] of 0.018 µM.
Work on `Cc1ccc2c(c1)c(-c1ccc(=O)n(CC(F)(F)F)c1)c(C)n2CC(=O)O` yielded an IC50 [1] of 1.12 µM.
In the case of `Cc1c(Cc2ccc(=O)n(CC(F)(F)F)c2)c2cc(F)ccc2n1CC(=O)O`, the clearance [25] is reported as 0.42 L/h/kg, the IC50 [1] is reported as 0.052 µM and the bioavailability [26] is reported as 20%.
For `Cc1c(Cc2ccc(=O)n(Cc3ccc(F)cc3)n2)c2cc(F)ccc2n1CC(=O)O`, the IC50 [1] was 0.006 µM.
With `Cc1c(-c2cn(CC(F)(F)F)c(=O)c3c2CCCC3)c2cc(F)ccc2n1CC(=O)O` the IC50 [1] was 1 µM.
With `Cc1c(-c2ccc(=O)n(CC(F)(F)F)c2)c2cc(Cl)ccc2n1CC(=O)O` the IC50 [1] was 0.148 µM.
In the case of `Cc1c(-c2cn(Cc3ccccc3)c(=O)c3c2CCCC3)c2cc(F)ccc2n1CC(=O)O`, the IC50 [1] is reported as 0.192 µM.
For `Cc1c(-c2cn(CCCC(F)(F)F)c(=O)c3ccccc23)c2cc(F)ccc2n1CC(=O)O`, the inhibition in vivo at 3 mg/kg [2] was 30.4%, the IC50 [1] was 0.001 µM and the clearance [3] was 2.1 L/h/kg. The bioavailability [4] was < 5%.
With `Cc1c(-c2cn(Cc3ccccc3)c(=O)c3ccccc23)c2cc(F)ccc2n1CC(=O)O` the IC50 [1] was 0.014 µM.
With `Cc1c(-c2ccc(=O)n(C(C)C)c2)c2cc(Cl)ccc2n1CC(=O)O` the IC50 [1] was 0.195 µM.
In the case of `Cc1c(-c2ccc(=O)n(C(C)C)c2)c2ccccc2n1CC(=O)O`, the IC50 [1] is reported as 0.556 µM.
For `Cc1c(-c2ccc(=O)n(Cc3ccccc3)c2)c2cc(F)ccc2n1CC(=O)O`, the clearance [25] was 0.9 L/h/kg and the bioavailability [26] was < 10%.
With `Cc1c(Cc2ccc(=O)n(Cc3ccc(F)cc3F)c2)c2cc(F)ccc2n1CC(=O)O` the clearance [25] was 1.92 L/h/kg, the IC50 [1] was 0.004 µM and the bioavailability [26] was 4%.
For `Cc1c(-c2ccc(=O)n(CCCC(F)(F)F)c2)c2cc(F)ccc2n1CC(=O)O`, the IC50 [1] was 0.016 µM.

Reference: ChEMBL document CHEMBL3232705, “Discovery of isoquinolinone indole acetic acids as antagonists of chemoattractant receptor homologous molecule expressed on Th2 cells (CRTH2) for the treatment of allergic inflammatory diseases” (J Med Chem, 2014)
